Experimental data: the array DNA melting data of Ke et al. (doi:10.1101/2024.01.08.574731)

What was measured:
[1] = folding enthalpy; higher = less favourable; fluorescence melt of hairpins on a sequencing array, two-state fit; details: sodium 0.088 M
Method in brief: (§1)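 Two-state fits, bootstrapped, provided melting temperature and folding enthalpy from Cy3 fluorescence normalised to pre-quench Cy3 and to control constructs. Library hairpins with annealed Cy3 and quencher oligos were imaged on a sequenced MiSeq flow cell in 50 mM Na-HEPES pH 8.0, 25 mM NaCl, at 2.5 °C intervals up to 60 °C. Four replicates were combined with inverse-variance weighting. A 9.35 °C upward shift was applied to fitted temperatures to match UV melts.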

[2] = melting temperature; fluorescence melt of hairpins on a sequencing array, two-state fit, raised by 9.35 °C to match UV melts; details: sodium 0.088 M
Method in brief: as §1

Sequence: GTGGGTGGAAACACTCAC (((.(((....))).)))
- folding enthalpy [1]: -37.2 kcal/mol
- Tm [2]: 52.1 °C

Sequence: GATCCGCGTACGGATC ((((((....))))))
- folding enthalpy [1]: -35.3 kcal/mol
- Tm [2]: 60.4 °C

Sequence: GGTACTCGAAAGAGCACC (((.(((....))).)))
- folding enthalpy [1]: -34.8 kcal/mol
- Tm [2]: 50.5 °C

Sequence: GCAGTAGAAATACTGC ((((((....))))))
- folding enthalpy [1]: -34.6 kcal/mol
- Tm [2]: 54.8 °C

Sequence: GTACAAGCGAAAGCTTAC (((..(((....))))))
- folding enthalpy [1]: -11.2 kcal/mol
- Tm [2]: 28.4 °C

Sequence: GATCTGTTAGCAGATC ((((((....))))))
- folding enthalpy [1]: -42.9 kcal/mol
- Tm [2]: 52.3 °C

Sequence: GCGCTGCGAAAGCACGC (((.(((....))))))
- folding enthalpy [1]: -17.6 kcal/mol
- Tm [2]: 69.2 °C

Sequence: GAAGCCGAAAGGCCCTTC ((((((....)))..)))
- folding enthalpy [1]: -11.8 kcal/mol
- Tm [2]: 31.3 °C

Sequence: GGAAGCTCGAAAGAGTCC (((..(((....))))))
- folding enthalpy [1]: -11.6 kcal/mol
- Tm [2]: 26.2 °C

Sequence: GTTTCGGGAAACCGAAAC (((((((....)))))))
- folding enthalpy [1]: -40.2 kcal/mol
- Tm [2]: 62.5 °C

Sequence: GATCTAGGCTTAGATC ((((((....))))))
- folding enthalpy [1]: -38.4 kcal/mol
- Tm [2]: 46.6 °C

Sequence: GTATTACGAAAGTAGTAC (((.(((....))).)))
- folding enthalpy [1]: -28.4 kcal/mol
- Tm [2]: 41.3 °C

Sequence: GCGGACACGAAAGTGCGC (((..(((....))))))
- folding enthalpy [1]: -26.1 kcal/mol
- Tm [2]: 55.6 °C

Sequence: GTGTACGAAAGTAGCAC ((((((....))).)))
- folding enthalpy [1]: -23.6 kcal/mol
- Tm [2]: 42.9 °C

Sequence: GGGTCGGGAAACCGGTCC ((..(((....)))..))
- folding enthalpy [1]: -28.5 kcal/mol
- Tm [2]: 47.2 °C

Sequence: GTCGCAGGAAACTGCAAC ((.((((....)))).))
- folding enthalpy [1]: -16.7 kcal/mol
- Tm [2]: 41.1 °C

Sequence: CGGACGGAAACGTAGCCG ((((((....)))..)))
- folding enthalpy [1]: -23.6 kcal/mol
- Tm [2]: 33.4 °C

Sequence: GATCTGGATTCAGATC ((((((....))))))
- folding enthalpy [1]: -39.3 kcal/mol
- Tm [2]: 48.6 °C

Sequence: GGGTAGGGAAACTTGCCC (((.(.(....).).)))
- folding enthalpy [1]: -20.4 kcal/mol
- Tm [2]: 35.6 °C

Sequence: GTAGGCGAAAGCCCTTAC ((((((....)))..)))
- folding enthalpy [1]: -9.27 kcal/mol
- Tm [2]: 37.9 °C

Sequence: GGAAACGAAAGTTTGTCC ((((((....)))..)))
- folding enthalpy [1]: -18.8 kcal/mol
- Tm [2]: 27.4 °C

Sequence: GGGTTCGGAAACGAGCCC (((.(((....))).)))
- folding enthalpy [1]: -57.9 kcal/mol
- Tm [2]: 58.1 °C

Sequence: GGGGCTGGAAACAGTCCC (((.(((....))).)))
- folding enthalpy [1]: -50.6 kcal/mol
- Tm [2]: 59.1 °C

Sequence: GCCTAGCGAAAGCGTGGC (((..((....))..)))
- folding enthalpy [1]: -30.2 kcal/mol
- Tm [2]: 64.5 °C

Sequence: GGGTGCCGAAAGGCCCC (((.(((....))))))
- folding enthalpy [1]: -21.8 kcal/mol
- Tm [2]: 67.2 °C

Sequence: GTTGGGGGAAACCCTAAC (((.(((....))).)))
- folding enthalpy [1]: -26.6 kcal/mol
- Tm [2]: 45.1 °C

Sequence: GCAATCGGAAACGATTAC (.(((((....))))).)
- folding enthalpy [1]: -16.1 kcal/mol
- Tm [2]: 38 °C

Sequence: GTAGAAGGAAACCTCTAC (((((.(....).)))))
- folding enthalpy [1]: -18.1 kcal/mol
- Tm [2]: 33.4 °C

Sequence: GGTAGGGGAAACCTTGCC ((.(.((....)).).))
- folding enthalpy [1]: -20.2 kcal/mol
- Tm [2]: 34.7 °C

Sequence: GAAACCGGAAACGGTCTC ((.((((....)))).))
- folding enthalpy [1]: -14.2 kcal/mol
- Tm [2]: 35.5 °C

Sequence: GCGTCTCAACGC ((((....))))
- folding enthalpy [1]: -20.3 kcal/mol
- Tm [2]: 56.6 °C

Sequence: GCCTGCGAAAGCATGGGC ((((((....)))..)))
- folding enthalpy [1]: -21.4 kcal/mol
- Tm [2]: 56.7 °C

Sequence: GCTCACCGAAAGGTCAGC (((.(((....))).)))
- folding enthalpy [1]: -26.3 kcal/mol
- Tm [2]: 44.2 °C

Sequence: GTGCATGCGAAAGCACAC (((..(((....))))))
- folding enthalpy [1]: -12.2 kcal/mol
- Tm [2]: 46.3 °C

Sequence: GATCGAGAGATCGATC ((((((....))))))
- folding enthalpy [1]: -25.6 kcal/mol
- Tm [2]: 54.7 °C

Sequence: GACAAGCCGAAAGGCGTC (((..(((....))))))
- folding enthalpy [1]: -9.16 kcal/mol
- Tm [2]: 42.3 °C

Sequence: GATCGTGAACACGATC ((((((....))))))
- folding enthalpy [1]: -34.5 kcal/mol
- Tm [2]: 63.6 °C

Sequence: GTCGGAGGAAACTTCGAC ((((.((....)).))))
- folding enthalpy [1]: -47.7 kcal/mol
- Tm [2]: 51 °C

Sequence: GCTGGGCGAAAGCACCGC ((.(.((....)).).))
- folding enthalpy [1]: -20.7 kcal/mol
- Tm [2]: 52.7 °C

Sequence: GGAAGCCGAAAGGCATCC (((.(((....))).)))
- folding enthalpy [1]: -21.9 kcal/mol
- Tm [2]: 56.1 °C

Sequence: GAGGTGGGAAACCACCCC (.(((((....))))).)
- folding enthalpy [1]: -10.7 kcal/mol
- Tm [2]: 44.6 °C

Sequence: GCGAAGCGAAAGCTGGGC ((..(((....)))..))
- folding enthalpy [1]: -9.44 kcal/mol
- Tm [2]: 43.7 °C

Sequence: GCTCGTCGAAAGACTAGC (((.(((....))).)))
- folding enthalpy [1]: -39 kcal/mol
- Tm [2]: 49 °C

Sequence: GATCAATGGATTGATC ((((((....))))))
- folding enthalpy [1]: -28.3 kcal/mol
- Tm [2]: 45.2 °C

Sequence: GCATTGCGAAAGCGGTGC (((..((....))..)))
- folding enthalpy [1]: -22.3 kcal/mol
- Tm [2]: 58.8 °C

Sequence: GATCAATGTCTTGATC ((((((....))))))
- folding enthalpy [1]: -27.9 kcal/mol
- Tm [2]: 43.5 °C

Sequence: GGATTCGAAAGAAATCC ((((((....))).)))
- folding enthalpy [1]: -24.1 kcal/mol
- Tm [2]: 44 °C

Sequence: GGCTCTGGAAACAAAGCC ((((.((....)).))))
- folding enthalpy [1]: -29.9 kcal/mol
- Tm [2]: 38 °C

Sequence: GTGTAGGGAAACCTATGC (..((((....))))..)
- folding enthalpy [1]: -12.2 kcal/mol
- Tm [2]: 30.9 °C

Sequence: GATCAAGGAAACCTGATC (((((.(....).)))))
- folding enthalpy [1]: -29.1 kcal/mol
- Tm [2]: 35.6 °C

Sequence: GGGTAGCGAAAGCTGCCC (((.(((....))).)))
- folding enthalpy [1]: -33.5 kcal/mol
- Tm [2]: 69.2 °C

Sequence: GGCCGGACGAAAGTCGCC (((..(((....))))))
- folding enthalpy [1]: -21.5 kcal/mol
- Tm [2]: 50 °C

Sequence: GTGTTGCGAAAGCACAC (((.(((....))))))
- folding enthalpy [1]: -33.8 kcal/mol
- Tm [2]: 56.3 °C

Sequence: GGAGATGGAAACATCTTC (.(((((....))))).)
- folding enthalpy [1]: -26.2 kcal/mol
- Tm [2]: 44.6 °C

Sequence: GACCTAGGAAACTGGGTC ((((.((....)).))))
- folding enthalpy [1]: -35 kcal/mol
- Tm [2]: 49.6 °C

Sequence: GTTCTGGCGAAAGCCAAC (((..(((....))))))
- folding enthalpy [1]: -7.18 kcal/mol
- Tm [2]: 19.8 °C

Sequence: ATGACGAAAGTCAT (((((....)))))
- folding enthalpy [1]: -19.1 kcal/mol
- Tm [2]: 56.8 °C

Sequence: GATCGCGAGTGCGATC ((((((....))))))
- folding enthalpy [1]: -33.8 kcal/mol
- Tm [2]: 66.3 °C

Sequence: GTCGACACGAAAGTGGAC (((..(((....))))))
- folding enthalpy [1]: -13.9 kcal/mol
- Tm [2]: 41.2 °C

Sequence: GGCCTTGGAAACGAGGCC (((((.(....).)))))
- folding enthalpy [1]: -50.7 kcal/mol
- Tm [2]: 59.4 °C

Sequence: GGTAGGAAACTACC (((((....)))))
- folding enthalpy [1]: -26.5 kcal/mol
- Tm [2]: 48.2 °C

Sequence: GGTCGTGGAAACACGATC (.(((((....))))).)
- folding enthalpy [1]: -38 kcal/mol
- Tm [2]: 54 °C

Sequence: GATCGCGATGGCGATC ((((((....))))))
- folding enthalpy [1]: -37.7 kcal/mol
- Tm [2]: 68.8 °C

Sequence: GTATTCCCGAAAGGGTAC (((..(((....))))))
- folding enthalpy [1]: -8.03 kcal/mol
- Tm [2]: 32.9 °C

Sequence: GAGTCCGAAAGGAACCTC ((((((....)))..)))
- folding enthalpy [1]: -16.5 kcal/mol
- Tm [2]: 33 °C

Sequence: GCGTCCAAACGC ((((....))))
- folding enthalpy [1]: -18.8 kcal/mol
- Tm [2]: 51.4 °C

Sequence: GAACGCGAAAGCGAGTTC ((((((....)))..)))
- folding enthalpy [1]: -14.8 kcal/mol
- Tm [2]: 43.1 °C

Sequence: GTTAAGCGAAAGCTGAAC (((.(((....))).)))
- folding enthalpy [1]: -23.2 kcal/mol
- Tm [2]: 48.2 °C

Sequence: GATCGGCCTCCGATC ((((((...))))))
- folding enthalpy [1]: -34.3 kcal/mol
- Tm [2]: 59.4 °C
